According to ChEMBL document CHEMBL3853327 (J Med Chem, 2016):

What was measured:
[1] = Cytotoxicity against human mock-infected MT4 cells assessed as reduction in cell viability after 5 days by MTT assay; format: toxicity, cell-based
Method in brief: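 Mock-infected MT-4 cells (6 × 10^5 cells/mL at seeding) with serial 5-fold compound dilutions in triplicate wells. Viability read by MTT after 5 days, absorbance at 540 and 690 nm, median OD of three wells. CC50 is the concentration reducing OD540 of mock-infected cells by 50%.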

[2] = test system: Human immunodeficiency virus 1; experiment: Antiviral activity against HIV1 3B harboring reverse transcriptase Y188L mutant infected in human MT4 cells assessed as protection against virus induced cytotoxicity after 5 days by MTT assay; format: functional, cell-based; details: Human immunodeficiency virus 1, 3B, MT4, 120 h
Method in brief: (§1)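 MTT cytopathicity assay in MT-4 cells (6 × 10^5 cells/mL). Compounds serially diluted 5-fold in triplicate wells, run in parallel on infected and mock-infected cells. Virus added at 100−300 CCID50 per well. Viability read spectrophotometrically at 540 and 690 nm after 5 days, using the median OD of three wells. EC50 is the concentration giving 50% protection from viral cytopathogenicity.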

[3] = test system: Human immunodeficiency virus 1; experiment: Antiviral activity against HIV1 3B harboring reverse transcriptase F227L/V106A double mutant infected in human MT4 cells assessed as protection against virus induced cytotoxicity after 5 days by MTT assay; format: functional, cell-based; details: Human immunodeficiency virus 1, 3B, MT4, 120 h; method in brief: as §1
[4] = Selectivity index, ratio of CC50 for human mock-infected MT4 cells to EC50 for HIV1 3B harboring reverse transcriptase Y188L mutant infected in human MT4 cells; format: toxicity, cell-based; details: MT4 cells (mock-infected for CC50, HIV-1 infected for EC50)
Method in brief: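 Selectivity index is CC50/EC50. CC50 is the concentration that reduces OD540 of mock-infected MT-4 cells by 50% in the 5-day MTT assay. EC50 is the 50% protection from virus-induced cytopathicity, measured in parallel on infected wells.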

[5] = test system: Human immunodeficiency virus 1; experiment: Fold resistance, ratio of EC50 for HIV1 3B harboring reverse transcriptase K103N mutant infected in human MT4 cells to EC50 for wild type HIV1 3B harboring reverse transcriptase infected in human MT4 cells; format: functional
Method in brief: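 Fold resistance is the EC50 against the mutant HIV-1 strain divided by the EC50 against WT IIIB. Both EC50s come from the MT-4 MTT cytoprotection assay (5-day read, 100−300 CCID50 inoculum).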

[6] = VRT (0 to infinity) in Sprague-Dawley rat plasma at 8 mg/kg administered through oral gavage measured at 5 mins to 24 hrs post dosing by LC/MS analysis; format: ADME, organism-based; details: in vivo
Method in brief: (§2)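 Male Sprague-Dawley rats, ten randomly split into two groups (n = 5), single gavage dose of 8 or 16 mg·kg−1 in PEG 400/normal saline (70/30, V/V). Jugular sinus blood into heparinized tubes at 5 min to 24 h; plasma separated at 2200g for 8 min, stored −20 °C. Methanol precipitation with internal standard, LC-MS quantitation against plasma standard curves. Parameters reported as mean ± SD.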

[7] = Apparent clearance during terminal phase in Sprague-Dawley rat plasma at 8 mg/kg administered through oral gavage measured at 5 mins to 24 hrs post dosing by LC/MS analysis; format: ADME, organism-based; details: in vivo; method in brief: as §2
Mus musculus = experiment: Acute toxicity in Kunming mouse assessed as increase in body weight at 2000 mg/kg, ig after 1 week; format: organism-based; details: in vivo, po, 168 h
Method in brief: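 Kunming mice (18−22 g), fasted 12 h, then given a single intragastric dose suspended in PEG-400 (100 or 200 mg·mL−1 for 1000 or 2000 mg·kg−1). Six mice per dose group, half male and half female. Deaths and body-weight gain followed for 1 week.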

Cc1cc(C#N)cc(C)c1Oc1nc(NC2CCN(Cc3ccc(S(N)(=O)=O)cc3)CC2)nc2ccsc12
CC50 at 120 h [1]: > 228000 nM | EC50 [2]: 3 nM | EC50 [3]: 4.2 nM | selectivity ratio [4]: > 70000 | Ratio EC50 [5]: <3 | VRT [6]: 13.31 hr2 | CLz/F [7]: 172 mL/min/kg | Activity (Mus musculus): Non-Toxic
